Five compounds from ChEMBL document CHEMBL5154731, “Synthetic methodology-enabled discovery of a tunable indole template for COX-1 inhibition and anti-cancer activity” (Bioorg Med Chem, 2022) can be followed below.

The test system of one series is Vero. Kind of series: Cytotoxicity against African green monkey Vero cells assessed as reduction in cell viability at 2.5 to 500 uM measured after 72 hrs by MTS assay. Format: toxicity, cell-based. Particulars: chlorocebus sabaeus, dose 2.5-500 µM. An outline of the steps: (§1)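 Cells seeded at 2000 to 4500/well on day 1. Next day, treated 72 h with drug at 2.5 to 500 μM from a 1% DMSO solution in medium (DMSO control), each in triplicate. All with 10% FBS. MTS reagent added for 2.5–3 h at 37 °C, absorbance at 490 nm; eight points averaged per concentration.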

Series [1] relates to HepG2. Kind of series: Induction of apoptosis in human HepG2 cells assessed as increase in cleaved caspase-3 level at 75 uM measured after 20 hrs by Western blot analysis. Format: functional, cell-based. The procedure, abridged: (§2)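 Hep-G2 (1 × 10^6/well) plated 48 h before treatment, then exposed 20 h to 0.1% DMSO solutions of compound (DMSO control). Cells washed in PBS and lysed in RIPA; 20–40 μg protein run on 4–20% gel at 150 V for 65 min, transferred to PVDF, blocked in 5% BSA. Probed overnight for cleaved and pro-caspase, Bcl-xL, Bcl-2, Bax and actin, then IRDye secondaries 1 h, with fluorescence quantification.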

In series [2] the test system is HepG2. The series is described as follows: Cell cycle arrest in human HepG2 cells assessed as increase in cell accumulation at G1/G0 phase at 100 uM measured after 24 to 48 hrs by propidium iodide staining based FACS analysis. It is filed as functional. As to conditions: time 24-48 hrs. The procedure, abridged: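 Hep-G2 grown to 70% confluence in 10-cm dishes, treated in 0.1% DMSO medium for 24 or 48 h (0.1% DMSO control). Floating and trypsinized cells pooled, washed in PBS, fixed overnight at –20 °C in 70% ethanol, then 200 μg/mL RNase A for 30 min and 100 μg/mL propidium iodide for 30 min at room temperature. DNA content read by flow cytometry; two independent experiments in duplicate.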
A general note: A flow cytometer gives signals particle by particle.

For series [3], the system named is HepG2. Kind of series: Cytotoxicity against human HepG2 cells assessed as reduction in cell viability measured after 72 hrs by MTS assay. Format: functional, cell-based. Particulars: HepG2, 72 h. The procedure, abridged:
as §1
In general terms: Tetrazolium dyes change colour on reduction, which living cells bring about.

The next series deals with A549. Kind of series: Cytotoxicity against human A549 cells assessed as reduction in cell viability measured after 72 hrs by MTS assay. Particulars: A549, 72 h. Format: functional, cell-based. The procedure, abridged: as §1
A short description of series [4]: Cytotoxicity against African green monkey Vero cells assessed as reduction in cell viability measured after 72 hrs by MTS assay. Particulars: African green monkey (Chlorocebus sabaeus). It is filed as toxicity, cell-based. The procedure, abridged:
as §1

The next series relates to MDA-MB-231. Kind of series: Cytotoxicity against human MDA-MB-231 cells assessed as reduction in cell viability measured after 72 hrs by MTS assay. Format: functional, cell-based. As to conditions: MDA-MB-231, 72 h. An outline of the steps:
as §1

In a further series the test system is MCF7. Kind of series: Cytotoxicity against human MCF7 cells assessed as reduction in cell viability measured after 72 hrs by MTS assay. It is filed as functional, cell-based. As to conditions: MCF7, 72 h. An outline of the steps:
as §1

For a further series, the system named is DU-145. The series is described as follows: Cytotoxicity against human DU-145 cells assessed as reduction in cell viability measured after 72 hrs by MTS assay. As to conditions: DU-145, 72 h. It is filed as functional, cell-based. The procedure, abridged:
as §1

A further series has as its system LNCaP. The series is described as follows: Cytotoxicity against human LNCaP cells over expressing androgen receptor F876L mutant assessed as reduction in cell viability measured after 72 hrs by MTS assay. It is filed as functional, cell-based. The procedure, abridged:
as §1

Another series relates to HeLa. The series is described as follows: Cytotoxicity against human HeLa cells assessed as reduction in cell viability measured after 72 hrs by MTS assay. It is filed as functional, cell-based. The procedure, abridged: as §1
Series [5] concerns HepG2. Kind of series: Induction of apoptosis in human HepG2 cells assessed as decrease in Bcl-2 expression at 75 uM measured after 20 hrs by Western blot analysis. Format: functional, cell-based. The procedure, abridged: as §2
For series [6], the system named is HepG2. The series is described as follows: Induction of apoptosis in human HepG2 cells assessed as down regulation of Bcl-xl expression at 75 uM measured after 20 hrs by Western blot analysis. It is filed as functional, cell-based. An outline of the steps:
as §2
(In general: A western blot detects proteins with antibodies after separation by electrophoresis.)

The subject of series [7] is HepG2. The series is described as follows: Induction of apoptosis in human HepG2 cells assessed as up regulation of Bax expression at 75 uM measured after 20 hrs by Western blot analysis. It is filed as functional, cell-based. An outline of the steps: as §2
Series [8] has as its system HepG2. Kind of series: Induction of apoptosis in human HepG2 cells assessed as increase in ratio of Bax/Bcl-2 expression at 75 uM measured after 20 hrs by Western blot analysis. Format: functional, cell-based. An outline of the steps:
as §2

Series [9] deals with HepG2. Kind of series: Down regulation of AR expression in human HepG2 cells at 75 uM measured after 20 hrs by Western blot analysis. Format: functional, cell-based.
For series [10], the target named is T1, Prostaglandin G/H synthase 1 (Ovis aries) (UniProt P05979).
T1 sequence (whole entry): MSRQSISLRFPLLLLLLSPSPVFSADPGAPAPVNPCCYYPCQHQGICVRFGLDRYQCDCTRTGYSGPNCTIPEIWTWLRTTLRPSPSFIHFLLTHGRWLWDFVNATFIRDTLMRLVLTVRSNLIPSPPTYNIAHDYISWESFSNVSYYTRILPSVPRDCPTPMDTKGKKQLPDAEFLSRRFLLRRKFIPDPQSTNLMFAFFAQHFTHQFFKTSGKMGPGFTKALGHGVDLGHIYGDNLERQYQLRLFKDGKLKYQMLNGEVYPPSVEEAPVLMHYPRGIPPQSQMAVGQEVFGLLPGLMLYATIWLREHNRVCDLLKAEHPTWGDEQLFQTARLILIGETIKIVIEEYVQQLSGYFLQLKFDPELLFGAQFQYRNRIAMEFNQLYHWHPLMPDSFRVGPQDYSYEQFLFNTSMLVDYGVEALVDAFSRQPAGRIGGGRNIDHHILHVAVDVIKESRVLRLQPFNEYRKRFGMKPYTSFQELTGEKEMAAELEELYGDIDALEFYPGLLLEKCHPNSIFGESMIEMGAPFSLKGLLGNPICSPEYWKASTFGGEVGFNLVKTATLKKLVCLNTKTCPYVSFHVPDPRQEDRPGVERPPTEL
Kind of series: Inhibition of full-length ovine COX-1 at 5 uM using arachidonic acid as substrate preincubated for 5 mins followed by substrate addition and measured after 2 mins by colorimetry relative to control. Particulars: time 7.0 min.

Series [11] has as its target T1, Prostaglandin G/H synthase 1 (Ovis aries). Kind of series: Inhibition of full-length ovine COX-1 at 50 uM using arachidonic acid as substrate preincubated for 5 mins followed by substrate addition and measured after 2 mins by colorimetry relative to control. As to conditions: time 7.0 min.
The target in series [12] is T2, Prostaglandin G/H synthase 1 (Ovis aries, UniProt P05979).
T2 sequence (P05979 whole entry): T1 sequence (whole entry)
Kind of series: Inhibition of full-length ovine COX-1 using arachidonic acid as substrate preincubated for 5 mins followed by substrate addition and measured after 2 mins by colorimetry.

Molecules are shown by their SMILES. Calls of active or inactive are those of the source. The rule behind the calls is not given here.

For the compound `COc1ccc2c(C(=O)O)cn(C)c2c1C(=O)OCC(F)(F)F`, the Activity entry in the series on Vero is recorded as “Non-Toxic”.

The IC50 is the concentration needed to halve the response being measured. For the compound `Cc1ccc(-c2cc(C(F)(F)F)nn2-c2ccc(S(N)(=O)=O)cc2)cc1` [CELECOXIB], the outcome with HepG2 [1], with HepG2 [2], in the series with HepG2 [5], in the series with HepG2 [6], with HepG2 [7] and in the series with HepG2 [8] was Active. Besides, in the series on HepG2 [9], the outcome was Active. The IC50 in the series with HepG2 [3] was 58.2 µM; with A549, 57.9 µM; in the series on MDA-MB-231 it was 69.6 µM; in the series on MCF7, 64.2 µM; in the series on DU-145 it was 59.3 µM; with LNCaP it was 16.4 µM. For the same compound, in the series on HeLa, the IC50 came out at 58.2 µM. In series [4], the IC50 at 72 h was found to be 60.6 µM.

Usually inhibition stands for the drop in the measured response relative to a control, in per cent. Turning to `COc1ccc2c(Cc3cn(C)c4c(C(=O)OCC(F)(F)F)c(OC)ccc34)cn(C)c2c1C(=O)OCC(F)(F)F`, the inhibition was below 20% in [10] and 22.9% in [11]. Also, in the series with Vero, the Activity entry was “Non-Toxic”.

`COc1ccc2c(Cc3cn(C)c4c(C(=O)NCC(F)(F)F)c(OC)ccc34)cn(C)c2c1C(=O)NCC(F)(F)F`: the inhibition in series [10] and in [11] was below 20% each time. The Activity entry in the series on Vero was “Non-Toxic”.

As for `COc1ccc2c(CO)cn(C)c2c1C(=O)NCC(F)(F)F`, the inhibition in series [10] and in series [11] was below 20% each time. Besides, the IC50 came to 85.8 µM in series [12]; 58.2 µM in the series on HepG2 [3]; 164 µM in the series with A549; 253 µM in the series with MDA-MB-231; 273 µM with MCF7; 144 µM with DU-145. Besides, the IC50 in the series with LNCaP was found to be 99 µM; in the series with HeLa it was 110 µM. In addition, in series [4], the IC50 at 72 h worked out at 229 µM.
